We go through ten molecules from ChEMBL document CHEMBL4118269 (J Med Chem, 2018).

A word on the logP: it is the decadic logarithm of the partition coefficient of the neutral form, usually between octanol and water. A higher logP goes with higher lipophilicity. What is called inhibition is the drop in the measured response relative to a control, in per cent. As a reminder, the CLint scaled is the rate of metabolic loss divided by the concentration. High values mean rapid turnover, low ones slow turnover.

Data set [1] is described as follows: Lipophilicity, log P of the compound. Type of data set: physicochemical. Conditions: octanol/water.
The target in data set [2] is Lanosterol 14-alpha demethylase (Aspergillus) (UniProt B8NUK6+Q9P8R0+G4WW85). Description: Inhibition of Aspergillus fumigatus CYP51 assessed as reduction in [3-3H]eburicol 14alpha-demethylation at 0.75 uM preincubated for 60 secs followed by NADPH addition measured after 60 mins by RP-HPLC analysis relative to control. In a few lines:
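E. coli-expressed, purified CYP51 (0.5 μM) with rat NADPH-P450 reductase (1.0 μM), 100 μM dilauroylphosphatidylcholine, isocitrate dehydrogenase/isocitrate NADPH regeneration, in 50 mM K phosphate pH 7.2 with 10% glycerol and 0.1% Triton X-100. [3-3H]eburicol 25 μM final, inhibitor 0.75 μM final (1.5:1:50 inhibitor:enzyme:substrate), 37 °C. Started with 100 μM NADPH, 60 min, EtOAc extraction, radio-HPLC. Percent inhibition, triplicate, mean ± SD.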

The target in data set [3] is Lanosterol 14-alpha demethylase (Candida albicans (strain SC5314 / ATCC MYA-2876) (Yeast), UniProt P10613). Description: Inhibition of Candida albicans CYP51 assessed as reduction in [3-3H]lanosterol 14alpha-demethylation at 0.75 uM preincubated for 60 secs followed by NADPH addition measured after 60 mins by RP-HPLC analysis relative to control. Conditions: 1 h. In a few lines:
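C. albicans CYP51 expressed in E. coli and purified, 0.5 μM, with 1.0 μM rat NADPH-P450 reductase, dilauroylphosphatidylcholine and isocitrate dehydrogenase/isocitrate regeneration in 50 mM potassium phosphate pH 7.2, 10% glycerol, 0.1% Triton X-100. Substrate 25 μM final; inhibitor:enzyme:substrate 1.5:1:50. 37 °C, started with 100 μM NADPH. Sterols extracted with EtOAc, radio-HPLC. Triplicate, mean ± SD.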

A short description of data set [4]: in vitro. Conditions: CD-1, mouse, liver microsomes.
A short description of data set [5]: Half life in Sprague-Dawley rat liver microsomes at 1 uM preincubated for 5 mins followed by NADPH addition measured up to 45 mins by LC-MS/MS analysis. It is filed as ADME, microsome. Conditions: 0.75 h. In a few lines: (§1)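 Pooled liver microsomes (0.5 mg/mL; male CD-1 mouse, male Sprague Dawley rat, or mixed-gender human) with 1 μM compound in 100 mM potassium phosphate pH 7.4, 3 mM MgCl2, 37 °C with shaking. 5 min preincubation, then 1 mM NADPH. Aliquots at 0, 3, 7, 15, 25, 45 min quenched in cold CH3CN with carbamazepine internal standard, then LC/MS/MS. Triplicate; T1/2 = ln2/k from the slope of ln % remaining versus time.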
Background: Liver microsomes are a subcellular fraction often used to study metabolism.

Data set [6] can be described thus: in vitro. Conditions: CD-1, mouse, liver microsomes. The source holds these as a separate data set.
Data set [7] in a line: in vitro. Conditions: human, liver microsomes.
Data set [8] in a line: Half life in human liver microsomes at 1 uM preincubated for 5 mins followed by NADPH addition measured up to 45 mins by LC-MS/MS analysis. It is filed as ADME, microsome. Conditions: 0.75 h. An outline of the steps: as §1
The nature of data set [9]: in vitro. Conditions: human, liver microsomes. This is another data set of the same source.
Data set [10] can be described thus: Half life in CD-1 mouse liver microsomes at 1 uM preincubated for 5 mins followed by NADPH addition measured up to 45 mins by LC-MS/MS analysis. It is filed as ADME, microsome. Conditions: 0.75 h. An outline of the steps:
as §1

A short description of data set [11]: in vitro. Conditions: Sprague-Dawley, rat, liver microsomes.
Data set [12] is described as follows: in vitro. Conditions: Sprague-Dawley, rat, liver microsomes. This is another data set of the same source.

Each structure is given as a SMILES string.

Lanosterol 14-alpha demethylase, sequence (P10613 whole entry): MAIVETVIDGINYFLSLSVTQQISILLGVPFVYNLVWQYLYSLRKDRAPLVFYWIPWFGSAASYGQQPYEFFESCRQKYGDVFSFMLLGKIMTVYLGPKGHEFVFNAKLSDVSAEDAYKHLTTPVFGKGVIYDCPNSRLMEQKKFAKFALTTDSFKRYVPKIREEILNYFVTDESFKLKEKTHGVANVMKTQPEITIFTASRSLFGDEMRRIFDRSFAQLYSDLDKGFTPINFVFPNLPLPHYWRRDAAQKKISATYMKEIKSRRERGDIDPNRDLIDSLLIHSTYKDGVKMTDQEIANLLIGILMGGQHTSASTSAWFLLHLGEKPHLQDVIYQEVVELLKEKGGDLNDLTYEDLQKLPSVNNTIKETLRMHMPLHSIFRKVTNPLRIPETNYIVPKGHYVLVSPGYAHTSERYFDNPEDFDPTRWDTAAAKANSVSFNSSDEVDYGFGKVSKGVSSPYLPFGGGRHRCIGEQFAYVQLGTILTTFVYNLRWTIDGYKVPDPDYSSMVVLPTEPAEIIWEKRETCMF

In data set [1], `O=C(N[C@@H](Cn1ccnc1)c1ccc(Cl)cc1Cl)c1ccc(-c2nnc(-c3ccc(N4CCOCC4)cc3)o2)cc1` registered a logP of 4.45. Also, the inhibition in data set [2] turned out to be 3%. The inhibition at 0.75 µM in [3] amounted to 29%.
Regarding `CS(=O)(=O)c1ccc(-c2nnc(-c3ccc(C(=O)N[C@@H](Cn4ccnc4)c4ccc(Cl)cc4Cl)cc3)o2)cc1Cl`, the CLhep predicted at 0.75 h, 1 µM in “in vitro [4]” was 34.5 mL/min/kg; in “in vitro [9]” it was 6.45 mL/min/kg; in the data set “in vitro [12]”, 42 mL/min/kg. Further, the t1/2 was 0.45 h in [5], 2.23 h in data set [8] and 1.62 h in data set [10]. Besides, the CLint scaled at 0.75 h, 1 µM turned out to be 56 mL/min/kg in the data set “in vitro [6]”, 9.31 mL/min/kg in the data set “in vitro [7]” and 104 mL/min/kg in “in vitro [11]”. Besides, the logP in data set [1] is 3.83. Also, the inhibition in [2] is 32%. In addition, the inhibition at 0.75 µM in data set [3] was determined as 53%.
Regarding `O=C(N[C@@H](Cn1ccnc1)c1ccc(Cl)cc1Cl)c1ccc(-c2nnc(-c3cccc(Br)c3)o2)cc1`, the CLhep predicted at 0.75 h, 1 µM is 55 mL/min/kg in “in vitro [4]”, 6.53 mL/min/kg in “in vitro [9]” and 19 mL/min/kg in “in vitro [12]”. In addition, the t1/2 in [5] was determined as 1.77 h; in data set [8], 2.2 h; in data set [10], 0.717 h. For the same molecule, the results for the intrinsic metabolic clearance (CLint scaled) at 0.75 h, 1 µM in “in vitro [6]”, in “in vitro [7]” and in the data set “in vitro [11]” were 126 mL/min/kg, 9.47 mL/min/kg and 27 mL/min/kg, respectively. For the same molecule, the logP in [1] is 5.4. The inhibition in data set [2] was determined as 41%. Besides, the inhibition at 0.75 µM in data set [3] was 84%.
In the case of `O=C(N[C@@H](Cn1ccnc1)c1ccc(Cl)cc1Cl)c1ccc(-c2nnc(-c3ccc(-c4ccccn4)cc3F)o2)cc1`, the CLhep predicted at 0.75 h, 1 µM in “in vitro [4]” was 26 mL/min/kg; in the data set “in vitro [9]” it was 8.75 mL/min/kg; in the data set “in vitro [12]”, 29.7 mL/min/kg. Also, the values for the t1/2 in data set [5], in [8] and in data set [10] were 0.9 h, 1.38 h and 2.48 h, respectively. Further, the CLint scaled at 0.75 h, 1 µM in the data set “in vitro [6]” was 36.5 mL/min/kg; in “in vitro [7]” it was 15 mL/min/kg; in the data set “in vitro [11]” it was 51.6 mL/min/kg. The logP in [1] is 5.49. Also, the inhibition in data set [2] was determined as 26%. The inhibition at 0.75 µM in data set [3] was 61%.
For the molecule `O=C(N[C@@H](Cn1ccnc1)c1ccc(Cl)cc1Cl)c1ccc(-c2nnc(-c3cc(F)cc(OCC(F)(F)F)c3)o2)cc1`, the results for the CLhep predicted at 0.75 h, 1 µM in “in vitro [4]”, in “in vitro [9]” and in the data set “in vitro [12]” were 43.6 mL/min/kg, 7.33 mL/min/kg and 29 mL/min/kg, respectively. Moreover, the figures for the t1/2 in data set [5], in [8] and in data set [10] were 0.933 h, 1.85 h and 1.08 h, respectively. For the same molecule, the CLint scaled at 0.75 h, 1 µM in “in vitro [6]” was determined as 84.7 mL/min/kg; in “in vitro [7]”, 11.3 mL/min/kg; in the data set “in vitro [11]”, 50.4 mL/min/kg. Further, the logP in [1] was determined as 5.58. In addition, the inhibition in data set [2] came to 51%. Besides, the inhibition at 0.75 µM in [3] stood at 65%.
With `O=C(N[C@@H](Cn1ccnc1)c1ccc(Cl)cc1Cl)c1ccc(-c2nnc(-c3cc(-c4ccccn4)ccc3F)o2)cc1`, the CLhep predicted at 0.75 h, 1 µM in the data set “in vitro [4]” was 65 mL/min/kg; in “in vitro [9]”, 6.85 mL/min/kg; in “in vitro [12]”, 29 mL/min/kg. The t1/2 amounted to 0.95 h in data set [5], 2.05 h in data set [8] and 0.383 h in data set [10]. Besides, the CLint scaled at 0.75 h, 1 µM in “in vitro [6]” is 238 mL/min/kg; in “in vitro [7]”, 10.2 mL/min/kg; in the data set “in vitro [11]”, 49.4 mL/min/kg. This molecule also gave a logP in data set [1] of 5.49. For the same molecule, in data set [2], the inhibition was found to be 24%. Further, the inhibition at 0.75 µM in [3] amounted to 83%.
With `O=C(N[C@@H](Cn1ccnc1)c1ccc(Cl)cc1Cl)c1ccc(-c2nnc(-c3cccc(-c4ccccn4)c3)o2)cc1`, the CLhep predicted at 0.75 h, 1 µM is 56 mL/min/kg in the data set “in vitro [4]”, 8.06 mL/min/kg in “in vitro [9]” and 35 mL/min/kg in “in vitro [12]”. Further, the t1/2 was determined as 0.683 h in data set [5], 1.58 h in [8] and 0.6 h in [10]. The CLint scaled at 0.75 h, 1 µM in the data set “in vitro [6]” is 152 mL/min/kg; in “in vitro [7]”, 13.1 mL/min/kg; in the data set “in vitro [11]”, 68 mL/min/kg. This molecule also came in with a logP in data set [1] of 5.33. Also, in data set [2], the inhibition amounted to 34%. For the same molecule, in data set [3], the inhibition at 0.75 µM is 77%.
`O=C(N[C@@H](Cn1ccnc1)c1ccc(Cl)cc1Cl)c1ccc(-c2nnc(-c3ccc(-c4ccccn4)cc3)o2)cc1`: the CLhep predicted at 0.75 h, 1 µM in the data set “in vitro [4]” is 46 mL/min/kg; in the data set “in vitro [9]”, 7.15 mL/min/kg; in the data set “in vitro [12]”, 40 mL/min/kg. In addition, the t1/2 in [5] came to 0.5 h; in [8], 1.92 h; in [10], 0.95 h. Further, the CLint scaled at 0.75 h, 1 µM in “in vitro [6]” was 95 mL/min/kg; in the data set “in vitro [7]” it was 10.8 mL/min/kg; in the data set “in vitro [11]” it was 94 mL/min/kg. The molecule also gave a logP in data set [1] of 5.33. The inhibition in [2] came out at 23%. In addition, in [3], the inhibition at 0.75 µM was 66%.
In [1], `O=C(N[C@@H](Cn1ccnc1)c1ccc(Cl)cc1Cl)c1ccc(-c2nnc(-c3cccc(N4CCOCC4)c3)o2)cc1` displayed a logP of 4.45. The inhibition in [2] worked out at 15%. Also, the inhibition at 0.75 µM in data set [3] is 58%.
For `O=C(N[C@@H](Cn1ccnc1)c1ccc(Cl)cc1Cl)c1ccc(-c2nnc(-c3ccc(Cl)c(Cl)c3)o2)cc1`, the results for the CLhep predicted at 0.75 h, 1 µM in the data set “in vitro [4]”, in the data set “in vitro [9]” and in the data set “in vitro [12]” were 49 mL/min/kg, 7.39 mL/min/kg and 35 mL/min/kg, respectively. The t1/2 in data set [5] turned out to be 0.667 h; in data set [8], 1.83 h; in data set [10] it was 0.85 h. Moreover, the figures for the CLint scaled at 0.75 h, 1 µM in the data set “in vitro [6]”, in the data set “in vitro [7]” and in the data set “in vitro [11]” were 107 mL/min/kg, 11.4 mL/min/kg and 70 mL/min/kg, respectively. The molecule also returned a logP in [1] of 5.68. For the same molecule, the inhibition in [2] is 55%. Also, in data set [3], the inhibition at 0.75 µM turned out to be 92%.
